Test results as given in ChEMBL document CHEMBL4400516, “A novel cereblon modulator for targeted protein degradation” (Eur J Med Chem, 2019).
Active and inactive are the calls of the source. No cut-off for these calls is given here.

Assays:
[1] = target: T1, Protein cereblon/Bromodomain-containing protein 4 (Homo sapiens, UniProt O60885+Q96SW2); test: Induction of CRBN-mediated BRD4 degradation in human 22RV1 cells measured after 24 hrs by immunoblotting analysis; type: cell-based
[2] = target: Protein cereblon/Zinc finger protein Aiolos (Homo sapiens) (UniProt Q96SW2+Q9UKT9); test: Induction of CRBN ubiquitin ligase-mediated IKZF3 degradation in human U266 cells up to 10 uM measured after 12 hrs by immunoblotting analysis
Protein cereblon/Zinc finger protein Aiolos (Homo sapiens), sequence (Q96SW2 whole entry, looked up): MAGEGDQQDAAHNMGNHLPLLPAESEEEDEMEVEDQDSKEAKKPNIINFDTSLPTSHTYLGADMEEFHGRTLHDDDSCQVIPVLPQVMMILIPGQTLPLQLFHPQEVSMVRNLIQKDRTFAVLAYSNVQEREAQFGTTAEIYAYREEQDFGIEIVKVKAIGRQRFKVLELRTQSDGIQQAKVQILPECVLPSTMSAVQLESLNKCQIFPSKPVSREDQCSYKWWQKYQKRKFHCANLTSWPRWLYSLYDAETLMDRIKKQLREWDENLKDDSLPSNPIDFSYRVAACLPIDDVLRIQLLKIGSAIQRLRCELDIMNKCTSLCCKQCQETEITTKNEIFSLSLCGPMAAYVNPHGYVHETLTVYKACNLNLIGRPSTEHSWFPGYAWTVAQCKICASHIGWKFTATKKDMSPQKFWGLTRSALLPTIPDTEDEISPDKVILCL
Protein cereblon/Zinc finger protein Aiolos (Homo sapiens), sequence (Q9UKT9 whole entry, looked up): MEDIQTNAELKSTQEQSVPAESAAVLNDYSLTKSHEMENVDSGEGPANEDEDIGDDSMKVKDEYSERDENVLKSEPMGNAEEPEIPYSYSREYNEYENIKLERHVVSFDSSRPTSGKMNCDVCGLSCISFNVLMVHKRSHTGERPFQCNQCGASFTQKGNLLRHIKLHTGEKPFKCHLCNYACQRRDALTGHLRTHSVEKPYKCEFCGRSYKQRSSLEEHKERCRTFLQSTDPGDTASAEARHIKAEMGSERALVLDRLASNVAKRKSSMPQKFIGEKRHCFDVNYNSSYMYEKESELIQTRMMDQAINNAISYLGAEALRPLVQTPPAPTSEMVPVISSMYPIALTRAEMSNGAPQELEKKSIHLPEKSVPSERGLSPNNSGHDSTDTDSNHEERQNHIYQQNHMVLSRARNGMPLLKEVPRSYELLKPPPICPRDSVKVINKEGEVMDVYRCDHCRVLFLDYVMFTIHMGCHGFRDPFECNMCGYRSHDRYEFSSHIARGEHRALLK

[3] = target: Bromodomain-containing protein 4 (Homo sapiens) (UniProt O60885); test: Induction of BRD4 degradation in CRBN knockdown human 22RV1 cells by immunoblotting analysis
In short: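 22Rv1 cells transfected with CRBN siRNA or negative-control siRNA using RNAiMAX. After 48 h, degrader added for 12 h. Lysates in HEPES/Triton X-100 buffer with protease inhibitor, then SDS-PAGE and immunoblot.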

[4] = target: T1, Protein cereblon/Bromodomain-containing protein 4; test: Induction of CRBN-mediated BRD4 degradation in human 22RV1 cells in presence of JQ1 by immunoblotting analysis; type: cell-based
[5] = target: Protein cereblon/Bromodomain-containing protein 3 (Homo sapiens) (UniProt Q15059+Q96SW2); test: Induction of CRBN-mediated BRD3 degradation in human 22RV1 cells up to 1000 nM measured after 24 hrs by immunoblotting analysis; type: cell-based
Protein cereblon/Bromodomain-containing protein 3 (Homo sapiens), sequence (Q15059 2-726 limits assumed): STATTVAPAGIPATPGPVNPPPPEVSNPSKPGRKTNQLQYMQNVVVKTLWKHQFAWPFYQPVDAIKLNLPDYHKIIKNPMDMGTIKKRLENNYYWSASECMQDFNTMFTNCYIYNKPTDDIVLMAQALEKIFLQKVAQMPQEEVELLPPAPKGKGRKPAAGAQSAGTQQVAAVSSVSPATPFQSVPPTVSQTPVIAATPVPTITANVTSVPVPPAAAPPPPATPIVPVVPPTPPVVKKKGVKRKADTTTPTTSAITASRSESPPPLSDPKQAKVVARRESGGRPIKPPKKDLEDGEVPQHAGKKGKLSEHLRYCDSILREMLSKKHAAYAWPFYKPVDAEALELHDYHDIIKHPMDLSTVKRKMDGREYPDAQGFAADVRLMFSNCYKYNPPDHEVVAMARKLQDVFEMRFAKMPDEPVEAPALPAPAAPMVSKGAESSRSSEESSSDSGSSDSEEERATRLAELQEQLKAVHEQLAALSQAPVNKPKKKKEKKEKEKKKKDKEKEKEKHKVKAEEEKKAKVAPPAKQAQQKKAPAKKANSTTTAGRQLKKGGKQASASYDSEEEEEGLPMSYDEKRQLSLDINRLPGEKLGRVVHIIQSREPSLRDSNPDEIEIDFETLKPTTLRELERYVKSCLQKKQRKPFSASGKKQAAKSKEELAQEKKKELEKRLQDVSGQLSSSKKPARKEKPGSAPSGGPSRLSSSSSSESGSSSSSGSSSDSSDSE
Protein cereblon/Bromodomain-containing protein 3 (Homo sapiens), sequence (Q96SW2 whole entry partner): as the sequence (Q96SW2 whole entry, looked up) above
In short: (§1)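 22Rv1 prostate cancer cells (RPMI-1640, 10% FBS) given a 24 h dose titration. Lysates in HEPES/Triton X-100 buffer with protease inhibitor, then SDS-PAGE, nitrocellulose transfer and immunoblot.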

CWR22R = test: Antiproliferative activity against human 22Rv1 cells after 72 hrs by CelTiter-Glo reagent-based luminescence assay; type: functional; conditions: 22Rv1, 72 h
In short: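 22Rv1 cells, 15,000 per well, exposed to compound at indicated concentrations for 72 hr. Viability read by CellTiter-Glo luminescence; relative growth versus DMSO-treated control. IC50 from nonlinear log(inhibitor) versus response fit.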

[6] = target: T1, Protein cereblon/Bromodomain-containing protein 4; test: Induction of Xpress-tagged CRBN (unknown origin)/FALG-tagged BRD4 (unknown origin) protein-protein interaction by immunoblotting analysis; type: protein assay
In short: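 Cells co-transfected with Xpress-CRBN and FLAG-BRD4 using X-tremeGENE HP. Lysates incubated with anti-FLAG magnetic beads, 4 °C for 3 h. Beads washed in lysis buffer and 500 mM NaCl wash buffer, eluted in SDS sample buffer, and immunoblotted.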

[7] = target: Protein cereblon/Bromodomain-containing protein 2 (Homo sapiens) (UniProt P25440+Q96SW2); test: Induction of CRBN-mediated BRD2 degradation in human 22RV1 cells up to 1000 nM measured after 24 hrs by immunoblotting analysis; type: cell-based; in short: as §1
Protein cereblon/Bromodomain-containing protein 2 (Homo sapiens), sequence (P25440 whole entry, looked up): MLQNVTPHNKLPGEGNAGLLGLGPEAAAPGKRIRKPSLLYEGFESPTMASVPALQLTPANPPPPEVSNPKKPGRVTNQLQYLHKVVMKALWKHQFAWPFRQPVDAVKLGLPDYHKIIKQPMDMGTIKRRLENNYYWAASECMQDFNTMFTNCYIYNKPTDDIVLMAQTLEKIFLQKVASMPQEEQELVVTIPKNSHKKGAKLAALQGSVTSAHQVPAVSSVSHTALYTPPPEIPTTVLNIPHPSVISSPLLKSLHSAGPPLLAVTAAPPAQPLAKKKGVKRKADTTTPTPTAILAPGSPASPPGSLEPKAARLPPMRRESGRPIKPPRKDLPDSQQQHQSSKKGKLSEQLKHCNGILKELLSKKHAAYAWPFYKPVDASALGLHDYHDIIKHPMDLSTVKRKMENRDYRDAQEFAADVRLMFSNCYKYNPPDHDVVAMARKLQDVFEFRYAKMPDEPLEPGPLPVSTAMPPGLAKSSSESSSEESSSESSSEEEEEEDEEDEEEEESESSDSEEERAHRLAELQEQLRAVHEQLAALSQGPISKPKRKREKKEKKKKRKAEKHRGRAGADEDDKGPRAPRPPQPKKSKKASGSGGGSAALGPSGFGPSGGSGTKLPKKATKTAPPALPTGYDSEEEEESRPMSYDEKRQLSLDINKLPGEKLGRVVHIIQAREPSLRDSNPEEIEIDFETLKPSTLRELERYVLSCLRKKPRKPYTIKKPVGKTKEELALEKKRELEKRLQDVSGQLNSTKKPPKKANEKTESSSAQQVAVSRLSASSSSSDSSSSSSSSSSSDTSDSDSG
Protein cereblon/Bromodomain-containing protein 2 (Homo sapiens), sequence (Q96SW2 whole entry, looked up): as the sequence (Q96SW2 whole entry, looked up) above

[8] = target: T1, Protein cereblon/Bromodomain-containing protein 4; test: Induction of CRBN-mediated BRD4 degradation in human 22RV1 cells in presence of TD-106 by immunoblotting analysis; type: cell-based
[9] = target: T1, Protein cereblon/Bromodomain-containing protein 4; test: Induction of CRBN-mediated BRD4 degradation in human 22RV1 cells in presence of proteasome inhibitor bortezomib by immunoblotting analysis; type: cell-based
[10] = target: T1, Protein cereblon/Bromodomain-containing protein 4; test: Induction of CRBN-mediated BRD4 degradation in human 22RV1 cells in presence of neddylation inhibitor MLN4924 by immunoblotting analysis; type: cell-based
NCI-H929 = test: Antiproliferative activity against human NCI-H929 cells after 72 hrs by WST-1 assay; type: functional; conditions: NCI-H929, 72 h
In short: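 NCI-H929 myeloma cells (RPMI-1640, 10% FBS, 0.05 mM 2-mercaptoethanol) seeded at 30% confluency and dosed the next day. After 72 h, WST-1 reagent added and absorbance at 450 nm read. IC50 from nonlinear log(inhibitor) versus response fit.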

TMD8 = test: Antitumor activity against human TMD8 cells xenografted in CB-17/IcrCri SCID mouse assessed as tumor growth inhibition at 50 mg/kg, ip qd for 14 days measured during compound dosing; type: functional, organism-based
In short: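 Female CB-17/IcrCri-scid mice carried subcutaneous TMD8 tumours in the right flank. Dosing began at about 150 mm3 mean tumour volume: 50 mg/kg i.p. once daily for 14 days in 20% PEG 400 / 3% Tween 80 in PBS, with DMSO as control. Calipers twice weekly; volume = length x width² x 0.5. Mean ± SE, n = 6.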

[11] = Toxicity in CB-17/IcrCri SCID mouse xenografted with human TMD8 cells assessed as adverse effect at 50 mg/kg, ip qd for 14 days; type: organism-based; conditions: in vivo, 336 h
In short: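 TMD8 subcutaneous xenografts in female CB-17/IcrCri-scid mice dosed i.p. at 50 mg/kg daily for 14 days in 20% PEG 400 / 3% Tween 80 in PBS, starting at about 150 mm3 tumours. Animals observed daily for signs of morbidity or mortality.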

[12] = Toxicity in CB-17/IcrCri SCID mouse xenografted with human TMD8 cells assessed as change in body weight at 50 mg/kg, ip qd for 14 days measured twice weekly during compound dosing; type: organism-based; conditions: in vivo, 336 h

T1 sequence (Q96SW2 whole entry, looked up, other chains not shown): as the sequence (Q96SW2 whole entry, looked up) above

In the case of `Cc1sc2c(c1C)C(c1ccc(Cl)cc1)=N[C@@H](CC(=O)Nc1cccc(OCCOCCOCCNc3cccc4nnn(C5CCC(=O)NC5=O)c(=O)c34)c1)c1nnc(C)n1-2` (some centres not stated), the DC50 [1] is reported as 0.32 nM, the Activity [2] is reported as “Active” and the Activity [3] is reported as “inactive”. The Activity [4] was “inactive”, the Activity [5] was “Active” and the CC50 (CWR22R) was 20.1 nM. For the same compound, the Activity [6] was “Active”, the Activity [7] was “Active” and the Activity [8] was “inactive”. The Activity [9] was “inactive” and the Activity [10] was “inactive”.

`Nc1cccc2c1C(=O)N(C1CCC(=O)NC1=O)C2=O` (configuration not stated) [POMALIDOMIDE] showed a CC50 (NCI-H929) of 35 nM.

With `Cc1sc2c(c1C)C(c1ccc(Cl)cc1)=N[C@@H](CC(=O)Nc1ccc(OCCOCCOCCNc3cccc4nnn(C5CCC(=O)NC5=O)c(=O)c34)cc1)c1nnc(C)n1-2` (some centres not stated) the DC50 [1] was 3.3 nM.

For `Nc1cccc2nnn(C3CCC(=O)NC3=O)c(=O)c12` (configuration not stated), the TGI (TMD8) was “Active”, the Activity [11] was “Non-Toxic” and the CC50 (NCI-H929) was 39 nM. For the same compound, the Activity [12] was “Non-Toxic”.
